{"data": "Measurements of several laboratories", "target": "High affinity nerve growth factor receptor (NTRK1, Homo sapiens, UniProt P04629)", "effect on": "enzyme activity", "mode": "inhibitor"}
{"SMILES": "O=C(Nc1ccc(C(F)(F)F)cc1)Nc1cccc(C(=O)Nc2ccc3[nH]ncc3c2)c1", "test": "FRET", "conditions": "1 µM", "inhibition [%]": 74}
{"SMILES": "CCCS(=O)(=O)Nc1ccc(F)c(C(=O)c2c[nH]c3ncc(-c4ccc(Cl)cc4)cc23)c1F", "conditions": "1 µM", "inhibition [%]": "< 10"}
{"SMILES": "CCN(CC)CCNC(=O)c1c(C)[nH]c(/C=C2\\C(=O)Nc3ccc(F)cc32)c1C", "conditions": "10 µM", "inhibition [%]": 99}
{"SMILES": "CN(C)C1CCN(CC#Cc2nn(C3CCCC3)c3nc(NCc4ccccc4)ncc23)C1 (stereo not shown)", "test": "FRET", "conditions": "10 µM", "inhibition [%]": 65}
{"SMILES": "Cc1ccc(Nc2nccc(N(C)c3ccc4c(C)n(C)nc4c3)n2)cc1S(N)(=O)=O", "conditions": "10 µM", "inhibition [%]": 79}
{"SMILES": "O=C(Nc1cccc(C(=O)Nc2ccc3[nH]ncc3c2)c1)Nc1ccccc1C(F)(F)F", "test": "FRET", "conditions": "1 µM", "inhibition [%]": 51.3}
{"SMILES": "CN1CC(Oc2cnc(C#N)cc2-c2ccn3nc(NC(=O)C4CC4)cc3c2)C1", "conditions": "1 µM", "inhibition [%]": 5}
{"SMILES": "O=C(Nc1ccc(C(F)(F)F)cc1)Nc1cccc(C(=O)Nc2ccc3[nH]nc(-c4ccccc4)c3c2)c1", "test": "FRET", "conditions": "1 µM", "inhibition [%]": 17}
{"SMILES": "C=CC(=O)Nc1cc(Nc2nccc(Nc3cc(Cl)c(F)cc3C(C)(C)O)n2)c(OC)cc1N1CC[C@@H](N(C)C)C1", "conditions": "1 µM", "inhibition [%]": 51}
{"SMILES": "CNC(=O)c1cc(Oc2ccc(NC(=O)Nc3ccc(Cl)c(C(F)(F)F)c3)cc2)ccn1", "conditions": "0.3 µM", "inhibition [%]": 36}
{"SMILES": "COc1cc2ncnc(Nc3ccc(Oc4ccccc4)c(C)c3C)c2cc1OC", "conditions": "1 µM", "inhibition [%]": -1}
{"SMILES": "O=C(Nc1ccc2[nH]ncc2c1)c1cccc(NC(=S)Nc2ccc(C(F)(F)F)cc2)c1", "test": "FRET", "conditions": "1 µM", "inhibition [%]": 58}
{"SMILES": "CNCc1ccc(-c2cc(-c3nc(-c4ccc(S(=O)(=O)C(C)C)cc4)cnc3N)on2)cc1", "conditions": "0.4 µM", "inhibition [%]": 13}
{"SMILES": "CNC(=O)c1cc2c(Oc3ccc(NC(=O)C4(C(=O)Nc5ccc(F)cc5)CC4)cc3)ccnc2cc1OC", "test": "radiometric", "conditions": "1 µM", "inhibition [%]": 99}
{"SMILES": "O=C(Nc1ccc(OC(F)(F)F)cc1)Nc1cccc(C(=O)Nc2ccc3[nH]ncc3c2)c1", "test": "FRET", "conditions": "1 µM", "inhibition [%]": 69.2}
{"SMILES": "COc1cc2nccc(Oc3ccc(NC(=O)c4c5n(n(-c6ccc(F)cc6)c4=O)CCCC5)cc3)c2cc1OC", "conditions": "0.1 µM", "inhibition [%]": 63}
